Data as given in ChEMBL document CHEMBL1151448, “Comparative antianaerobic activities of doripenem determined by MIC and time-kill analysis” (2008).
Values after ≈ are worked out from the molar mass of the structure shown. Active and inactive are the calls of the source. No cut-off for these calls is given here.

How the values were obtained:
[1] = tested on: Clostridioides difficile; assay: Antimicrobial activity against Clostridium difficile isolated from intra-abdominal infection and pelvic inflammatory disease patients after 48 hrs by agar dilution method; format: functional
Outline: (§1)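 CLSI agar dilution on brucella blood agar supplemented with laked sheep blood, hemin and vitamin K. Inocula of about 1 × 10^5 CFU/spot were applied by Steers replicator, and plates were incubated 48 h at 35°C in an anaerobic glove box. MIC was the concentration giving marked growth reduction versus the anaerobic control plate. QC strains were included each run, and β-lactamase was detected by Cefinase disk.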

[2] = tested on: Clostridium cadaveris; assay: Antimicrobial activity against Clostridium cadaveris isolated from intra-abdominal infection and pelvic inflammatory disease patients after 48 hrs by agar dilution method; format: functional; outline: as §1
[3] = tested on: Fusobacterium nucleatum; assay: Bactericidal activity against beta lactamase-positive Fusobacterium nucleatum isolated from intra-abdominal infection and pelvic inflammatory disease patients assessed as bacterial killing at 2 times MIC after 48 hrs by time kill analysis; format: functional
Outline: (§2)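 Anaerobic macrodilution time-kill. Inoculum from brucella blood plates, prepared and diluted in prereduced brucella broth inside the anaerobe chamber. Final 10^6 to 10^7 CFU/ml in prereduced brucella broth with 5% laked horse blood cells, 5 μg/ml hemin and 1 μg/ml vitamin K1. […] Shaken at 35°C for 48 h. Viable counts taken at 6, 12, 24 and 48 h. 99.9% kill taken as bactericidal.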

[4] = tested on: Finegoldia magna; assay: Bactericidal activity against beta lactamase-positive Finegoldia magna isolated from intra-abdominal infection and pelvic inflammatory disease patients assessed as 99.9% bacterial killing at 2 times MIC after 48 hrs by time kill analysis; format: functional, organism-based
Outline: (§3)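 Macrodilution time-kill in prereduced brucella broth with 5% laked horse blood, hemin 5 μg/ml and vitamin K1 1 μg/ml, at final inoculum 10^6–10^7 CFU/ml. […] Viable counts were taken at 6, 12, 24 and 48 h on plates incubated 48 h anaerobically. 99.9% kill was taken as bactericidal.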

[5] = tested on: Clostridium perfringens; assay: Bactericidal activity against Clostridium perfringens isolated from intra-abdominal infection and pelvic inflammatory disease patients assessed as bacterial killing at MIC after 24 hrs by time kill analysis; format: functional
Outline: (§4)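 Time-kill in prereduced brucella broth with 5% laked horse blood cells, hemin and vitamin K1. […] Viable counts taken at 6, 12, 24 and 48 h, plates incubated 48 h anaerobically. Kill scored as 90%, 99% or 99.9%; 99.9% defines bactericidal.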

[6] = tested on: Bacteroides ovatus; assay: Antimicrobial activity against beta lactamase-positive Bacteroides ovatus isolated from intra-abdominal infection and pelvic inflammatory disease patients after 48 hrs by agar dilution method; format: functional; outline: as §1
[7] = tested on: Finegoldia magna; assay: Antimicrobial activity against Finegoldia magna isolated from intra-abdominal infection and pelvic inflammatory disease patients after 48 hrs by agar dilution method; format: functional; outline: as §1
[8] = tested on: Prevotella buccae; assay: Antimicrobial activity against beta lactamase-positive Prevotella buccae isolated from intra-abdominal infection and pelvic inflammatory disease patients after 48 hrs by agar dilution method; format: functional; conditions: Segatella buccae; outline: as §1
[9] = tested on: Peptostreptococcus anaerobius; assay: Antimicrobial activity against Peptostreptococcus anaerobius isolated from intra-abdominal infection and pelvic inflammatory disease patients after 48 hrs by agar dilution method; format: functional; outline: as §1
[10] = tested on: Bacteroides fragilis; assay: Bactericidal activity against beta lactamase-positive Bacteroides fragilis isolated from intra-abdominal infection and pelvic inflammatory disease patients assessed as bacterial killing at MIC after 24 hrs by time kill analysis; format: functional; outline: as §3
[11] = tested on: Bacteroides fragilis; assay: Antimicrobial activity against beta lactamase-positive Bacteroides fragilis isolated from intra-abdominal infection and pelvic inflammatory disease patients after 48 hrs by time kill analysis; format: functional
Outline: (§5)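 The MIC was read by inspecting macrodilution time-kill tubes. Vials held prereduced brucella broth with 5% laked horse blood cells, hemin 5 μg/ml and vitamin K1 1 μg/ml. Final inoculum was 10^6–10^7 CFU/ml, prepared inside the anaerobe chamber. Vials were incubated 48 h at 35°C in a shaking water bath.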

[12] = tested on: Clostridium perfringens; assay: Antimicrobial activity against Clostridium perfringens isolated from intra-abdominal infection and pelvic inflammatory disease patients after 48 hrs by time kill analysis; format: functional
Outline: (§6)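 Macrodilution in prereduced brucella broth with 5% laked horse blood cells, 5 μg/ml hemin and 1 μg/ml vitamin K1. Final inoculum 10^6 to 10^7 CFU/ml, prepared inside the anaerobe chamber. Vials incubated 48 h at 35°C in a shaking water bath. MIC read by inspecting the time-kill tubes, alongside an antibiotic-free growth control.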

[13] = tested on: Clostridium perfringens; assay: Bactericidal activity against Clostridium perfringens isolated from intra-abdominal infection and pelvic inflammatory disease patients assessed as bacterial killing at 2 times MIC after 48 hrs by time kill analysis; format: functional; outline: as §4
[14] = tested on: Porphyromonas asaccharolytica; assay: Antimicrobial activity against Porphyromonas asaccharolyticus isolated from intra-abdominal infection and pelvic inflammatory disease patients after 48 hrs by agar dilution method; format: functional; outline: as §1
[15] = tested on: Bacteroides thetaiotaomicron; assay: Antimicrobial activity against beta lactamase-positive Bacteroides thetaiotaomicron isolated from intra-abdominal infection and pelvic inflammatory disease patients after 48 hrs by time kill analysis; format: functional; outline: as §5
[16] = tested on: Finegoldia magna; assay: Bactericidal activity against beta lactamase-positive Finegoldia magna isolated from intra-abdominal infection and pelvic inflammatory disease patients assessed as bacterial killing at MIC after 24 hrs by time kill analysis; format: functional; outline: as §2
[17] = tested on: Porphyromonas levii; assay: Antimicrobial activity against Porphyromonas levii isolated from intra-abdominal infection and pelvic inflammatory disease patients after 48 hrs by agar dilution method; format: functional; outline: as §1
[18] = tested on: Fusobacterium necrophorum; assay: Antimicrobial activity against Fusobacterium necrophorum isolated from intra-abdominal infection and pelvic inflammatory disease patients after 48 hrs by agar dilution method; format: functional; outline: as §1
[19] = tested on: Clostridium paraputrificum; assay: Antimicrobial activity against Clostridium paraputrificum isolated from intra-abdominal infection and pelvic inflammatory disease patients after 48 hrs by agar dilution method; format: functional; outline: as §1
[20] = tested on: Fusobacterium mortiferum; assay: Antimicrobial activity against beta lactamase-positive Fusobacterium mortiferum isolated from intra-abdominal infection and pelvic inflammatory disease patients after 48 hrs by agar dilution method; format: functional; outline: as §1
[21] = tested on: Prevotella bivia; assay: Antimicrobial activity against beta lactamase-positive Prevotella bivia isolated from intra-abdominal infection and pelvic inflammatory disease patients after 48 hrs by agar dilution method; format: functional; outline: as §1
[22] = tested on: Prevotella denticola; assay: Antimicrobial activity against beta lactamase-positive Prevotella denticola isolated from intra-abdominal infection and pelvic inflammatory disease patients after 48 hrs by agar dilution method; format: functional; outline: as §1
[23] = tested on: Prevotella intermedia; assay: Antimicrobial activity against beta lactamase-positive Prevotella intermedia isolated from intra-abdominal infection and pelvic inflammatory disease patients after 48 hrs by agar dilution method; format: functional; outline: as §1
[24] = tested on: Clostridioides difficile; assay: Antimicrobial activity against Clostridium difficile isolated from intra-abdominal infection and pelvic inflammatory disease patients after 48 hrs by time kill analysis; format: functional; outline: as §6
[25] = tested on: Prevotella intermedia; assay: Bactericidal activity against beta lactamase-positive Prevotella intermedia isolated from intra-abdominal infection and pelvic inflammatory disease patients assessed as bacterial killing at 2 times MIC after 48 hrs by time kill analysis; format: functional; outline: as §2
[26] = tested on: Parabacteroides distasonis; assay: Antimicrobial activity against beta lactamase-positive Bacteroides distasonis isolated from intra-abdominal infection and pelvic inflammatory disease patients after 48 hrs by agar dilution method; format: functional; outline: as §1

C[C@@H](O)[C@H]1C(=O)N2C(C(=O)O)=C(S[C@@H]3CN[C@H](CNS(N)(=O)=O)C3)[C@H](C)[C@H]12 [DORIPENEM]
MIC50 [1]: 2 µg/mL (≈ 4.76 µM) | MIC90 [1]: 4 µg/mL (≈ 9.51 µM) | MIC [2]: 0.03 µg/mL (≈ 0.0713 µM) | Activity [3]: 99% | Activity [4]: inactive | Activity [5]: 90% | MIC [6]: 0.25 µg/mL (≈ 0.595 µM) | MIC50 [6]: 0.25 µg/mL (≈ 0.595 µM) | MIC90 [6]: 1 µg/mL (≈ 2.38 µM) | MIC [7]: 0.06 µg/mL (≈ 0.143 µM) | MIC50 [7]: 0.06 µg/mL (≈ 0.143 µM) | MIC90 [7]: 0.125 µg/mL (≈ 0.297 µM) | MIC [8]: 0.06 µg/mL (≈ 0.143 µM) | MIC50 [8]: 0.06 µg/mL (≈ 0.143 µM) | MIC90 [8]: 0.125 µg/mL (≈ 0.297 µM) | MIC50 [9]: 0.25 µg/mL (≈ 0.595 µM) | MIC90 [9]: 2 µg/mL (≈ 4.76 µM) | Activity [10]: 90% | MIC [11]: 0.25 µg/mL (≈ 0.595 µM) | MIC [12]: 0.03 µg/mL (≈ 0.0713 µM) | Activity [13]: 99% | MIC [14]: ≤ 0.016 µg/mL | MIC [15]: 0.25 µg/mL (≈ 0.595 µM) | Activity [16]: 90% | MIC [17]: 0.03 µg/mL (≈ 0.0713 µM) | MIC [18]: ≤ 0.016 µg/mL | MIC50 [18]: ≤ 0.016 µg/mL | MIC90 [18]: 0.25 µg/mL (≈ 0.595 µM) | MIC [19]: 0.25 µg/mL (≈ 0.595 µM) | MIC50 [20]: 0.25 µg/mL (≈ 0.595 µM) | MIC90 [20]: 1 µg/mL (≈ 2.38 µM) | MIC [21]: 0.06 µg/mL (≈ 0.143 µM) | MIC50 [21]: 0.06 µg/mL (≈ 0.143 µM) | MIC90 [21]: 0.125 µg/mL (≈ 0.297 µM) | MIC50 [22]: 0.03 µg/mL (≈ 0.0713 µM) | MIC90 [22]: 0.125 µg/mL (≈ 0.297 µM) | MIC50 [23]: 0.03 µg/mL (≈ 0.0713 µM) | MIC90 [23]: 0.125 µg/mL (≈ 0.297 µM) | MIC [24]: 1 µg/mL (≈ 2.38 µM) | Activity [25]: 99% | MIC50 [26]: 0.5 µg/mL (≈ 1.19 µM) | MIC90 [26]: 1 µg/mL (≈ 2.38 µM)
